Sampled rows, rich in hits. Any-hit rate of the full collection: about 6.7%.
CSC inhib = blocks cancer stem cells | cancer stem cell-like cells viability, luminescence | inhibition, % at 7.5 µM | 300,000 compounds, 1.1% hits; in the data active = inhibition above about 75%; tested in HMLE shEcad cells
CHOP inh = blocks CHOP induction under ER stress; CHO-K1 CHOP-promoter luciferase, tunicamycin-induced, 15-18 h; inhibition, % at 10 µM; 220,000 compounds, 3.8% hits; AID 2732;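 active = compounds that reduced the stress-induced luciferase reporter signal by more than about 70% of percent inhibition, limit read from the data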;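 also: 0% = tunicamycin plus vehicle and 100% = wells without tunicamycin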
T cruzi inh = T. cruzi replication inhibition. T. cruzi beta-gal in NIH3T3, luminescence, 90 h. inhibition, % (no concentration beside the values). 300,000 compounds, 1.4% hits. AID 1885;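 active = mean inhibition across valid replicates above about 55%, limit read from the data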;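 also: signal also drops with host cell toxicity which is not excluded here; 0% = plate median of DMSO wells and 100% = zero luminescence signal; higher percent means less beta-gal luminescence so fewer parasites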
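assay system = mouse NIH/3T3 fibroblasts infected with β-gal-expressing T. cruzi Tulahuen C4 | input = 5,000 NIH/3T3 host cells per well | buffer or medium = DMEM plus 2% FBS | timing = 3 h host attachment, then at least 90 h co-culture | measured by = GalScreen luminescence, 60 min | evaluation = luminescence reflecting intracellular parasite burden, expressed as percent inhibition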
Beta apoptosis = blocks beta cell apoptosis; protection from apoptosis, % (concentration not given with the values); AID 435005; 300,000 compounds, 0.8% hits; INS-1E cytokine-induced death, ATP luminescence, 48 h; percent of positive-control rescue, neutral wells zero;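 active = Every replicate reaches about 75%, or at least half do and their mean reaches it too, limit read from the data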;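 also: 0% = cytokine-treated negative control wells and 100% = positive control rescue; higher means more ATP so stronger rescue from cytokine killing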
PREPL inhibitor = inhibitors of human prolyl oligopeptidase-like enzyme PREPL; Q4J6C6; 320,000 compounds, 0.68% hits; recombinant PREPL, fluorescence polarization activity-based probe; inhibition, % at 5.96 µM; in the data active = inhibition above about 43%;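 also: 0% = enzyme with DMSO and 100% = wells lacking enzyme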
NR3A LBD binder = NR3A (human) ligand-binding domain modulation | Tm shift relative to glycine control, % at 25 µM | NR3A LBD differential scanning fluorimetry, Tm shift; 0% = protein alone, 100% = glycine-bound protein | AID 1259313 | 340,000 compounds, 2.5% hits;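 active = melting temperature shift of at least 10% of the positive control shift, at one fixed dose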
Numbers without * were called inactive; · = no result shown.

SMILES | CSC inhib | CHOP inh | T cruzi inh | Beta apoptosis | PREPL inhibitor | NR3A LBD binder
Cc1ccc(/C=C/C(=O)c2ccc([N+](=O)[O-])o2)cc1 | 35 | · | 25 | 109* | 7 | -6
COc1ccc(NC(=S)NNC(=O)c2nnn(-c3ccccc3)c2C)cc1 | -10 | -4 | -8 | -5 | -1 | -1
O=C1CSC(=Nc2cc(Cl)ccc2Cl)N1 | · | 14 | -5 | -1 | -2 | 11*
Cc1csc(NC(=O)c2cccn2C)n1 | · | -3 | -5 | · | -1 | ·
O=S(=O)(c1ccc(-c2csc(-c3cccnc3)n2)cc1)N1CCCCC1 | 13 | 59 | 66* | 4 | -11 | -16
CCOc1ccc(OCCSc2ccc(S(=O)(=O)N3CCN(C)CC3)cn2)cc1 | 29 | · | · | 2 | 41 | -13
CCc1ccc(C(=O)NNc2ccccc2F)cc1 | 37 | -7 | -10 | -1 | 18 | -2
Cc1ccc(C(=O)NC(=S)Nc2cccc(NC(=O)c3ccccc3Cl)c2)cc1[N+](=O)[O-] | 25 | 52 | -45 | -2 | 8 | -5
O=C(CSc1nc2ccccc2o1)NCc1ccc2c(c1)OCO2 | -9 | 79* | 9 | -5 | -60 | -1
Cn1cccc1C(=O)Nc1nc(-c2ccccn2)cs1 | 24 | -40 | 66* | 52 | 13 | 7
COc1cccc(NC(=O)CN(C)C(=O)c2oc3c(ccc4ccccc43)c2C)c1 | -6 | · | 14 | -2 | -1 | 17*
CCc1ccc(C(C(=O)NC2CCCC2)N(C(=O)/C=C/C(=O)Nc2cc(C)on2)c2ccccc2C)cc1 (configuration not stated) | 25 | 33 | 9 | -4 | 5 | -2
Cc1ccccc1Cn1c(C(=O)OC(C)C)cc2c1ccn2C | -4 | 51 | 17 | 14 | -1 | -1
C/C(=N\NC(=O)COc1cccc(Br)c1)c1ccc2c(c1)OCCO2 | · | · | · | -6 | 15 | 0
C=CCn1c(COc2ccc(Cl)cc2)nnc1SCC(=O)N/N=C/c1cccc(O)c1 | 51 | 21 | 12 | -6 | -49 | -19
O=C(Nc1ccc(F)cc1)C1CC(=O)n2c(nc3ccccc32)N1 (configuration not stated) | 4 | 33 | -2 | -11 | -7 | -3
CC(NCCCOc1cccc2ccccc12)c1ccccc1 (configuration not stated) | · | · | 43 | · | -19 | 0
O=C(Nc1ccc(Cl)c(Cl)c1)OCc1cccnc1 | 4 | 25 | 65* | 12 | -15 | -4
Cc1ccc(CNC(=O)CSc2nc3ccccc3c3nc(C)nn23)cc1 | · | 2 | · | · | · | ·
Cn1c(N)c(C(=O)COC(=O)c2ccc([N+](=O)[O-])o2)c(=O)n(C)c1=O | 19 | 10 | 17 | -2 | -3 | 1
Cc1ccc(NC(=O)c2cccc3cccnc23)cc1 | -12 | · | 7 | 3 | -8 | -5
Nc1nn2c(-c3ccccc3)cc(=O)[nH]c2c1N=Nc1ccc(O)cc1 | 16 | 5 | -2 | 6 | 36 | 27*
CCOC(=O)N1CCN(CC(O)COc2ccc3c(c2)CCC3)CC1 (configuration not stated) | -9 | · | 10 | · | 30 | 0
COc1ccc(NC(=O)Nc2c[nH]c(=O)[nH]c2=O)cc1 | 11 | · | -3 | -1 | 19 | -1
CCOc1ccc(-c2nc(N)nc(C)c2-c2ccc(OC)c(OC)c2)c(O)c1 | 1 | 27 | · | -6 | 14 | -1
Cc1cccc(N2CCN(CC(=O)Nc3ccc(-n4cnnn4)cc3)CC2)c1C | -6 | 94* | 4 | -1 | 15 | -1
CC(C)(C)c1ccc(NC(=O)COc2ccc(-n3ccnc3)cc2)cc1 | 51 | 74* | 59* | 2 | -39 | -4
O=C(COC(=O)C1CC(=O)N(Cc2ccco2)C1)Nc1nc(-c2ccc(F)cc2)cs1 (configuration not stated) | -8 | · | · | 5 | -17 | 4
CN(C)CCN(C(=O)c1ccc(S(=O)(=O)N(C)c2ccccc2)cc1)c1nc2cc3c(cc2s1)OCO3 | 4 | · | 57* | -1 | 11 | 1
COc1ccc(-n2c(-c3ccc(Br)cc3)c[n+]3c2CCC3)cc1 | 2 | 1 | 41 | 76* | 14 | 0

Assay outcomes as filed in PubChem BioAssay.
